Results as given in ChEMBL document CHEMBL3271935, “Synthesis and biological activity of some broad-spectrum N-acylphenyglycine cephalosporins” (1977).
In brackets after ≈: the same amount, converted by molar mass.

What was measured:
Pseudomonas aeruginosa [1] = test: Antibacterial activity against Pseudomonas aeruginosa HH 63 assessed as growth inhibition by two-fold agar dilution method; type: functional
Method in brief: (§1)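 MIC (μg/mL) by twofold agar dilution on Trypticase soy agar buffered to pH 6.0.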

Klebsiella aerogenes = test: Antibacterial activity against Enterobacter aerogenes ATCC 13048 assessed as growth inhibition by two-fold agar dilution method; type: functional; method in brief: as §1
Morganella morganii = test: Antibacterial activity against indole positive Proteus morganii 179 assessed as growth inhibition by two-fold agar dilution method; type: functional; method in brief: as §1
Escherichia coli [2] = test: Antibacterial activity against Escherichia coli 12140 assessed as growth inhibition by two-fold agar dilution method; type: functional; method in brief: as §1
Escherichia coli [3] = test: Antibacterial activity against Escherichia coli 12140 infected in sc dosed mouse administered at 1 to 5 hrs measured for 3 days; type: functional; conditions: Escherichia coli, 12140, sc; read-out: PD50
Method in brief: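 Mice infected intraperitoneally with about 2×10^3 organisms per mouse of E. coli 12140 culture diluted in 5% hog gastric mucin, giving uniformly lethal infection. Fourfold dilutions given subcutaneously in equally divided portions at 1 and 5 h postinfection, five groups per compound. Survivors observed 3 days. PD50 is total dose (mg/kg) protecting 50%, calculated by Litchfield–Wilcoxon method.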

Klebsiella pneumoniae = test: Antibacterial activity against Klebsiella pneumoniae 4200 assessed as growth inhibition by two-fold agar dilution method; type: functional; method in brief: as §1
Salmonella paratyphi = test: Antibacterial activity against Salmonella paratyphi ATCC 12176 assessed as growth inhibition by two-fold agar dilution method; type: functional, Salmonella enterica subsp. enterica serovar Paratyphi A; conditions: Salmonella enterica
Method in brief: (§2)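 Twofold agar dilution on Trypticase soy agar buffered to pH 6.0. MIC reported in μg/mL.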

Staphylococcus aureus = test: Antibacterial activity against penicillin G resistant Staphylococcus aureus HH 127 assessed as growth inhibition by two-fold agar dilution method; type: functional; method in brief: as §2
Pseudomonas aeruginosa [4] = test: Antibacterial activity against Pseudomonas aeruginosa 1106 assessed as growth inhibition; type: functional
Method in brief: (§3)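 Broth MIC by the standard microtiter technique in unbuffered Mueller-Hinton broth.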

Pseudomonas aeruginosa [5] = test: Antibacterial activity against Pseudomonas aeruginosa 219 assessed as growth inhibition; type: functional; method in brief: as §3
Pseudomonas aeruginosa [6] = test: Antibacterial activity against Pseudomonas aeruginosa 1042 assessed as growth inhibition; type: functional; method in brief: as §3
Pseudomonas aeruginosa [7] = test: Antibacterial activity against Pseudomonas aeruginosa 1504 assessed as growth inhibition; type: functional; method in brief: as §3
Pseudomonas aeruginosa [8] = test: Antibacterial activity against Pseudomonas aeruginosa 647 assessed as growth inhibition; type: functional; method in brief: as §3
Pseudomonas aeruginosa [9] = test: Antibacterial activity against Pseudomonas aeruginosa 864 assessed as growth inhibition; type: functional; method in brief: as §3
Pseudomonas aeruginosa [10] = test: Antibacterial activity against Pseudomonas aeruginosa 1063 assessed as growth inhibition; type: functional; method in brief: as §3
Pseudomonas aeruginosa [11] = test: Antibacterial activity against Pseudomonas aeruginosa 1062 assessed as growth inhibition; type: functional; method in brief: as §3

SMILES	MIC (Pseudomonas aeruginosa [1]) [µg/mL]	MIC (Klebsiella aerogenes) [µg/mL]	MIC (Morganella morganii) [µg/mL]	MIC (Escherichia coli [2]) [µg/mL]	ED50 (Escherichia coli [3]) [mg/kg]	MIC (Klebsiella pneumoniae) [µg/mL]	MIC (Salmonella paratyphi) [µg/mL]	MIC (Staphylococcus aureus) [µg/mL]	MIC (Pseudomonas aeruginosa [4]) [µg/mL]	MIC (Pseudomonas aeruginosa [5]) [µg/mL]	MIC (Pseudomonas aeruginosa [6]) [µg/mL]	MIC (Pseudomonas aeruginosa [7]) [µg/mL]	MIC (Pseudomonas aeruginosa [8]) [µg/mL]	MIC (Pseudomonas aeruginosa [9]) [µg/mL]	MIC (Pseudomonas aeruginosa [10]) [µg/mL]	MIC (Pseudomonas aeruginosa [11]) [µg/mL]
CC(=O)OCC1=C(C(=O)[O-])N2C(=O)[C@@H](NC(=O)C(NC(=O)CCCC(=O)[O-])c3ccccc3)[C@H]2SC1.[Na+].[Na+] (stereo partly drawn)	> 200	100	> 200	50	100	25	25	6.3								
CC(=O)OCC1=C(C(=O)O)N2C(=O)[C@@H](NC(=O)C(NC(=O)CSCC(=O)O)c3ccccc3)[C@H]2SC1 (stereo partly drawn)	> 200	25 (≈ 46.5 µM)	12.5 (≈ 23.3 µM)	12.5 (≈ 23.3 µM)	64	6.3 (≈ 11.7 µM)	6.3 (≈ 11.7 µM)	3.1 (≈ 5.77 µM)								
CC(=O)OCC1=C(C(=O)[O-])N2C(=O)[C@@H](NC(=O)C(NC(=O)COCC(=O)[O-])c3ccccc3)[C@H]2SC1.[Na+].[Na+] (stereo partly drawn)	> 200	12.5	12.5	6.3	21.5	3.1	12.5	3.1								
CC(=O)OCC1=C(C(=O)[O-])N2C(=O)[C@@H](NC(=O)C(NC(=O)C3CCC(C(=O)[O-])O3)c3ccccc3)[C@H]2SC1.[Na+].[Na+] (stereo partly drawn)	200	25	50	12.5	140	6.3	12.5	6.3								
Cn1nnnc1SCC1=C(C(=O)[O-])N2C(=O)[C@@H](NC(=O)C(NC(=O)CCCC(=O)[O-])c3ccccc3)[C@H]2SC1.[Na+].[Na+] (stereo partly drawn)	> 200	25	12.5	12.5	100	6.3	6.3	3.1	> 500	> 500	> 500	> 500	> 500	> 500	> 500	> 500
Cn1nnnc1SCC1=C(C(=O)[O-])N2C(=O)[C@@H](NC(=O)C(NC(=O)CSCC(=O)[O-])c3ccccc3)[C@H]2SC1.[Na+].[Na+] (stereo partly drawn)	> 200	3.1	1.6	6.3	50	3.1	3.1	3.1	> 500	500	> 500	500	> 500	> 500	> 500	500
Cn1nnnc1SCC1=C(C(=O)[O-])N2C(=O)[C@@H](NC(=O)C(NC(=O)COCC(=O)[O-])c3ccccc3)[C@H]2SC1.[Na+].[Na+] (stereo partly drawn)	200	3.1	0.4	1.6	8.7	0.8	1.6	3.1	500	125	250	125	125	500	500	250
Cn1nnnc1SCC1=C(C(=O)O)N2C(=O)[C@@H](NC(=O)C(N)c3ccccc3)[C@H]2SC1 (stereo partly drawn)	> 200	1.6 (≈ 3.47 µM)	6.3 (≈ 13.7 µM)	3.1 (≈ 6.72 µM)	1.4	1.6 (≈ 3.47 µM)	1.6 (≈ 3.47 µM)	3.1 (≈ 6.72 µM)								
CC(=O)OCC1=C(C(=O)[O-])N2C(=O)[C@@H](NC(=O)C(NC(=O)[C@H]3C[C@H]3C(=O)[O-])c3ccccc3)[C@H]2SC1.[Na+].[Na+] (mixture of isomers)	> 200	12.5	12.5	12.5	25	3.1	6.3	6.3								
CC(=O)OCC1=C(C(=O)[O-])N2C(=O)[C@@H](NC(=O)C(NC(=O)C3CO3)c3ccccc3)[C@H]2SC1.[Na+] (mixture of isomers)	> 200	25	25	25	100	12.5	12.5	1.6								
Cn1nnnc1SCC1=C(C(=O)[O-])N2C(=O)[C@@H](NC(=O)C(NC(=O)[C@H]3C[C@H]3C(=O)[O-])c3ccccc3)[C@H]2SC1.[Na+].[Na+] (mixture of isomers)	200	6.3	6.3	6.3	25	3.1	3.1	6.3	> 500	125	250	125	125	500	500	250
Cn1nnnc1SCC1=C(C(=O)[O-])N2C(=O)[C@@H](NC(=O)C(NC(=O)C3OC3C(=O)[O-])c3ccccc3)[C@H]2SC1.[Na+].[Na+] (mixture of isomers)	50	1.6	0.4	0.8	7	0.8	1.6	6.3	500	125	63	63	63	500	500	63
Cn1nnnc1SCC1=C(C(=O)[O-])N2C(=O)[C@@H](NC(=O)C(NC(=O)[C@@H]3O[C@@H]3C(=O)[O-])c3ccccc3)[C@H]2SC1.[Na+].[Na+] (mixture of isomers)	200	12.5	3.1	6.3	35	3.1	6.3	12.5	> 500	500	> 500	500	> 500	500	> 500	> 500
Cn1nnnc1SCC1=C(C(=O)[O-])N2C(=O)[C@@H](NC(=O)C(NC(=O)C3CCC(C(=O)[O-])O3)c3ccccc3)[C@H]2SC1.[Na+].[Na+] (mixture of isomers)	100	3.1	1.6	3.1	25	1.6	3.1	3.1	500	125	125	63	125	500	250	125
Cn1nnnc1SCC1=C(C(=O)[O-])N2C(=O)[C@@H](NC(=O)C(NC(=O)C3CO3)c3ccccc3)[C@H]2SC1.[Na+] (mixture of isomers)	200	12.5	3.1	12.5	45	6.3	6.3	1.6	> 500	> 500	> 500	500	> 500	> 500	> 500	> 500
Cn1nnnc1SCC1=C(C(=O)[O-])N2C(=O)[C@@H](NC(=O)[C@H](NC(=O)[C@H]3O[C@@H]3C(=O)[O-])c3ccccc3)[C@H]2SC1.[Na+].[Na+] (mixture of isomers)	> 200	25	25	25	150	12.5	12.5	1.6								
CC(=O)OCC1=C(C(=O)[O-])N2C(=O)[C@@H](NC(=O)C(NC(=O)C3OC3C(=O)[O-])c3ccccc3)[C@H]2SC1.[Na+].[Na+] (single isomer, unassigned; diastereomer 1)	100	3.1	3.1	1.6	12.5	0.8	1.6	6.3								
CC(=O)OCC1=C(C(=O)[O-])N2C(=O)[C@@H](NC(=O)C(NC(=O)[C@@H]3O[C@@H]3C(=O)[O-])c3ccccc3)[C@H]2SC1.[Na+].[Na+] (single isomer, unassigned; diastereomer 2)	> 200	25	200	12.5	72	6.3	6.3	12.5								
CC(=O)OCC1=C(C(=O)O)N2C(=O)[C@@H](NC(=O)[C@H](N)c3ccccc3)[C@H]2SC1 [CEPHALOGLYCIN]	> 200	50 (≈ 123 µM)	> 200	3.1 (≈ 7.65 µM)		3.1 (≈ 7.65 µM)	3.1 (≈ 7.65 µM)	3.1 (≈ 7.65 µM)								
CC(=O)OCC1=C(C(=O)O)N2C(=O)[C@@H](NC(=O)Cc3cccs3)[C@H]2SC1 [CEPHALOTHIN]	> 200	12.5 (≈ 31.5 µM)	> 200	3.1 (≈ 7.82 µM)	50	1.6 (≈ 4.04 µM)	0.8 (≈ 2.02 µM)	0.2 (≈ 0.504 µM)								
